# From article PMC3144155 (Journal of medicinal chemistry, 2011)
# Numbering of substitutions follows the chain as printed. pIC50: −log10 of the molar value.
# Experiments:
# [1] = test system: PP2A methylation state; experiment: PP2A methylation state in HEK 293T cells stably overexpressing PME-1; assay type: cell-based, human; conditions: 20 μM, 1 h
# Summary of the method: (§1)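 Compound or DMSO added to the medium of HEK 293T cells at 37 °C. Total sonicated cell extract diluted to 2 mg/mL in PBS, run on reducing 10% SDS-PAGE, and immunoblotted with demethylated-specific (4b7), methylated-specific (2A10) and total PP2A antibodies plus α-tubulin. Bands quantified by fluorescence imaging. Mean ± SEM, n = 3; compared with DMSO-treated cells.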
# [2] = biological target: T1, PME-1 (Mus musculus, UniProt Q8BVQ5); experiment: Gel-based competitive ABPP with FP-Rh, PME-1 in mouse brain soluble proteome; assay type: biochemical
# T1 sequence (Q8BVQ5 1-386): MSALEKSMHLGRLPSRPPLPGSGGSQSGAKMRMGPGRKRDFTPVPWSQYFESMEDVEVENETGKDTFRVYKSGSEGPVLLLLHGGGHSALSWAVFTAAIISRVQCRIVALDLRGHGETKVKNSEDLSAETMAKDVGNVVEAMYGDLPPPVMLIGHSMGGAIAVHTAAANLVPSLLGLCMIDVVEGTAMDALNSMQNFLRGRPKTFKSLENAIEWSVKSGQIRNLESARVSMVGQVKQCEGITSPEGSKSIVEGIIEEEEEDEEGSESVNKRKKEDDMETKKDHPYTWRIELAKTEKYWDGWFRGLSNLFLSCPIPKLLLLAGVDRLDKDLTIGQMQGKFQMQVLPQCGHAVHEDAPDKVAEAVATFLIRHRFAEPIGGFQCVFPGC
# Summary of the method: (§2)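 Soluble proteomes diluted to 1 mg/mL in PBS (pH 7.5) and preincubated with compound or DMSO for 30 min at 25 °C. FP-rhodamine then added (2 μM final) for 45 min. Reactions quenched with reducing SDS loading buffer, separated by 10% SDS-PAGE, and serine hydrolase activity read by in-gel fluorescence scanning.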
# [3] = test system: demethylated form of PP2A; experiment: PP2A methylation state in untransfected HEK 293T cells; assay type: cell-based, human; conditions: 1 hour, basal PME-1
# Summary of the method: as §1
# [4] = test system: CA-Rh or SE-Rh-labeled proteins; experiment: CA-Rh / SE-Rh probe labeling of soluble proteomes from treated HEK 293T cells; assay type: cell-based, human; conditions: 100 μM, relative to DMSO-treated samples
# Summary of the method: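 Compound or DMSO added to the culture medium of HEK 293T cells at 37 °C. Cells washed, scraped, pelleted, and sonicated in ice-cold PBS (pH 7.5). Soluble fraction isolated at 64,000g for 45 min at 4 °C and diluted to 1 mg/mL. Labelled with CA-rhodamine or SE-rhodamine (5 μM, 1 h, 25 °C), resolved by reducing 10% SDS-PAGE, and scanned for in-gel fluorescence.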
# [5] = test system: other SHs; experiment: In situ gel-based competitive ABPP, other SHs in HEK 293T cells; assay type: cell-based, human; conditions: up to 100 μM compound, 1 h
# Summary of the method: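 HEK 293T cells treated in culture with a concentration range of compound or DMSO for 1 h at 37 °C, then harvested and sonicated in PBS (pH 7.5). Soluble fraction (64,000g supernatant) diluted to 1 mg/mL and labelled with FP-rhodamine (2 μM, 45 min, 25 °C). Resolved by 10% SDS-PAGE and read by in-gel fluorescence scanning.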
# [6] = test system: 35 other SHs detected in HEK 293T cells; experiment: In situ competitive SILAC-ABPP; assay type: cell-based, human; conditions: 20 μM, 1 h
# Summary of the method: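 HEK 293T cells SILAC-labelled with light or heavy Lys/Arg. Light cells given compound and heavy cells DMSO, 1 h at 37 °C. Soluble and membrane proteomes (0.5 mg each) mixed 1:1 and labelled with FP-biotin (5 μM, 1 h, 25 °C). Streptavidin enrichment, on-bead trypsin digestion, then MudPIT LC-MS/MS. Light/heavy ratios taken for SHs with ≥2 quantifiable peptides, normalised to a DMSO/DMSO control.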
# [7] = biological target: T2, Purified wild-type PME-1 (Homo sapiens, UniProt Q9Y570); experiment: Reversibility of PME-1 inhibition; assay type: biochemical; conditions: PME-1 500 nM, compound 50 μM
# T2 sequence (Q9Y570 1-386): T1 sequence (Q8BVQ5 1-386) with T42S, G114S, S123P, V150I, A167S, A168S, V268I, N269S
# [8] = biological target: T3, PME-1 (Homo sapiens, UniProt Q9Y570); experiment: In situ competitive SILAC-ABPP; assay type: cell-based; conditions: HEK 293T cells, 20 μM, 1 h
# T3 sequence (Q9Y570 1-386): T1 sequence (Q8BVQ5 1-386) with T42S, G114S, S123P, V150I, A167S, A168S, V268I, N269S
# [9] = test system: other SHs; assay type: biochemical, mouse; conditions: Off-targets are defined as SHs with >50% inhibition at 50 μM; Table 1 series
# Summary of the method: as §2
# [10] = test system: other SHs in human cell lysates; experiment: Gel-based competitive ABPP, other SHs in human cell proteomes/lysates; assay type: biochemical; conditions: human cell proteomes
# [11] = biological target: T4, PME-1 (Homo sapiens, UniProt Q9Y570); experiment: PME-1 IC50 by gel-based competitive ABPP in soluble proteomes; assay type: biochemical; conditions: Table 2 series
# T4 sequence (Q9Y570 2-386 limits assumed): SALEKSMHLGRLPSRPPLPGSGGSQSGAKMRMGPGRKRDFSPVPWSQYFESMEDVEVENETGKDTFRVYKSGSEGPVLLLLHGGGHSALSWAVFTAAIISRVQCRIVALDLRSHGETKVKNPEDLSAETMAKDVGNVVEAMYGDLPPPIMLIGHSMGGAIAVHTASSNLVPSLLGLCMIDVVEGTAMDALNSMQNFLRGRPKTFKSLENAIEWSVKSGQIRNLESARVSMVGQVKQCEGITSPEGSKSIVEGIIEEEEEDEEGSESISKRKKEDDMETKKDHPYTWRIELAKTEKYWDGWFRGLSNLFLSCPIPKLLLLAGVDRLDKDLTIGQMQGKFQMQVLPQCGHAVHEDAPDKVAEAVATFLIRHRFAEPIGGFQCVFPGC
# [12] = biological target: T4, PME-1; conditions: read-out: PME-1 IC50; cited from earlier work
compound,measurement,setting,value
"N#C/C(=C\c1cccn1S(=O)(=O)c1cccc(C#N)c1)S(=O)(=O)c1ccc(F)cc1 [Cmpd 27, (E)-3-(2-(2-cyano-2-(4-fluorophenylsulfonyl)vinyl)-1H-pyrrol-1-ylsulfonyl)benzonitrile]",Effect on the methylated form of PP2A,[1],significantly increased
"CS(=O)(=O)/C(C#N)=C/c1ccccc1 [Cmpd 8, (E)-2-(methylsulfonyl)-3-phenylacrylonitrile]",PME-1 activity (in words),[2],inactive
"N#C/C(=C\c1cccn1S(=O)(=O)c1cccc([N+](=O)[O-])c1)S(=O)(=O)c1ccc(F)cc1 [Cmpd 28, (E)-2-(4-fluorophenylsulfonyl)-3-(1-(3-nitrophenylsulfonyl)-1H-pyrrol-2-yl)acrylonitrile]",Effect on the demethylated form of PP2A,[3]; 20 μM,decreased the demethylated form of PP2A
same,Change of intensity of CA-Rh or SE-Rh-labeled proteins,[4],did not alter the intensity
same,Cross-reactivity with other SHs in situ,[5],without any observed cross-reactivity
same,Effect on the methylated form of PP2A,[1],significantly increased
same,Activity against other SHs (SILAC-ABPP),[6],no activity
same,Recovery of enzyme activity after gel filtration,[7],not observed
same,in situ inhibition of PME-1 (SILAC-ABPP),[8],complete in situ inhibition
"CS(=O)(=O)/C(C#N)=C/c1ccc[nH]1 [Cmpd 7, (E)-2-(methylsulfonyl)-3-(1H-pyrrol-2-yl)acrylonitrile]",PME-1 activity (in words),[2],inactive
"CS(=O)(=O)/C(=C/c1cccn1S(=O)(=O)c1ccccc1)CN [Cmpd 4, (E)-2-(methylsulfonyl)-3-(1-(phenylsulfonyl)-1H-pyrrol-2-yl)prop-2-en-1-amine]",PME-1 activity (in words),[2],inactive
"N#CC(C#N)=Cc1cccn1S(=O)(=O)c1ccccc1 [Cmpd 17, 2-((1-(phenylsulfonyl)-1H-pyrrol-2-yl)methylene)malononitrile]",Off-targets,[9],increased activity against a 40 kDa SH
same,PME-1 activity (in words),[2],two-fold less potent
"CS(=O)(=O)C(=Cc1cccn1S(=O)(=O)c1ccccc1)S(C)(=O)=O [Cmpd 16, 2-(2,2-bis(methylsulfonyl)vinyl)-1-(phenylsulfonyl)-1H-pyrrole]",PME-1 activity (in words),[2],did not inhibit PME-1
"CS(=O)(=O)/C(C#N)=C/c1ccc([N+](=O)[O-])cc1 [Cmpd 9, (E)-2-(methylsulfonyl)-3-(4-nitrophenyl)acrylonitrile]",PME-1 activity (in words),[2],inactive
CS(=O)(=O)/C(C#N)=C/c1cccn1S(=O)(=O)c1ccccc1 [Cmpd 2],Cross-reactivity with additional SHs,[10],acyl-peptide hydrolase (APEH) and an unidentified 30 kDa SH
"CS(=O)(=O)/C(C#N)=C/c1cccn1S(=O)(=O)c1c(F)c(F)c(F)c(F)c1F [Cmpd 22, (E)-2-(methylsulfonyl)-3-(1-((perfluorophenyl)sulfonyl)-1H-pyrrol-2-yl)acrylonitrile]",PME-1 activity (in words),[11],no activity
"CS(=O)(=O)C(C#N)Cc1cccn1S(=O)(=O)c1ccccc1 (centres unmarked) [Cmpd 3, 2-(methylsulfonyl)-3-(1-(phenylsulfonyl)-1H-pyrrol-2-yl)propanenitrile]",PME-1 activity (in words),[2],inactive
"COC(=O)N1C(=O)[C@](c2ccccc2)(C2CCCC2)N1C(=O)OC (stereo in doubt) [Cmpd 1, reference compound]",Effect on the demethylated form of PP2A,[3]; 500 nM,decreased the demethylated form of PP2A
same,pIC50,[12],~8.00
